Measured values reported in ChEMBL document CHEMBL4673212, “Investigation of synergistic antimicrobial effects of the drug combinations of meropenem and 1,2-benzisoselenazol-3(2H)-one derivatives on carbapenem-resistant Enterobacteriaceae producing NDM-1” (Eur J Med Chem, 2018).
Converted amounts (≈) assume the structure as drawn.

Tests used:
Morganella morganii [1] = assay: Synergistic antibacterial activity against carbapenem-resistant Morganella morganii isolate 23 assessed as fractional inhibitory concentration index in presence of meropenem by CLSI protocol based assay; type: functional
Method in brief: (§1)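 FIC index from MICs of compound alone, meropenem alone, and the 1:1 (mass) compound–meropenem combination, read by eye after overnight incubation in a CLSI-based assay. FIC index = MICcombo/MICcpd + MICcombo/MICMem. FIC index ≤0.5 counted as synergy. At least triplicate assays. Clinical NDM-1 isolates for 17-39; E. coli TG1 carrying the IncX3 blaNDM-1 plasmid for 15.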

Enterobacter cloacae [2] = assay: Synergistic antibacterial activity against carbapenem-resistant Enterobacter cloacae isolate 18 harboring IMP-4 and TEM-1 assessed as fractional inhibitory concentration index in presence of meropenem by CLSI protocol based assay; type: functional
Enterobacter cloacae [3] = assay: Synergistic antibacterial activity against carbapenem-resistant Enterobacter cloacae isolate 10 harboring CTX-M-14, TEM-1 and SHV-12 assessed as fractional inhibitory concentration index in presence of meropenem by CLSI protocol based assay; type: functional; method in brief: as §1
Enterobacter cloacae [4] = assay: Synergistic antibacterial activity against carbapenem-resistant Enterobacter cloacae isolate 09 harboring CTX-M-3, CTX-M-14, TEM-1 and SHV-12 assessed as fractional inhibitory concentration index in presence of meropenem by CLSI protocol based assay; type: functional; method in brief: as §1
Enterobacter cloacae [5] = assay: Synergistic antibacterial activity against carbapenem-resistant Enterobacter cloacae isolate 08 harboring CTX-M-14, TEM-1 and SHV-12 assessed as fractional inhibitory concentration index in presence of meropenem by CLSI protocol based assay; type: functional; method in brief: as §1
Enterobacter cloacae [6] = assay: Synergistic antibacterial activity against carbapenem-resistant Enterobacter cloacae isolate 07 harboring CTX-M-14, TEM-1 and SHV-12 assessed as fractional inhibitory concentration index in presence of meropenem by CLSI protocol based assay; type: functional; method in brief: as §1
Klebsiella oxytoca [7] = assay: Synergistic antibacterial activity against carbapenem-resistant Klebsiella oxytoca isolate 16 harboring SHV-12 assessed as fractional inhibitory concentration index in presence of meropenem by CLSI protocol based assay; type: functional; method in brief: as §1
Klebsiella pneumoniae [8] = assay: Synergistic antibacterial activity against carbapenem-resistant Klebsiella pneumoniae isolate 14 harboring CTX-M-14, KPC-2 and SHV-12 assessed as fractional inhibitory concentration index in presence of meropenem by CLSI protocol based assay; type: functional; method in brief: as §1
Morganella morganii [9] = assay: Growth inhibition of carbapenem-resistant Morganella morganii isolate 26 by CLSI protocol based assay; type: functional
Morganella morganii [10] = assay: Growth inhibition of carbapenem-resistant Morganella morganii isolate 23 by CLSI protocol based assay; type: functional
Enterobacter cloacae [11] = assay: Growth inhibition of carbapenem-resistant Enterobacter cloacae isolate 19 harboring CTX-M-14 and KPC-2 by CLSI protocol based assay; type: functional
Enterobacter cloacae [12] = assay: Growth inhibition of carbapenem-resistant Enterobacter cloacae isolate 10 harboring CTX-M-14, TEM-1 and SHV-12 by CLSI protocol based assay; type: functional
Enterobacter cloacae [13] = assay: Growth inhibition of carbapenem-resistant Enterobacter cloacae isolate 09 harboring CTX-M-3, CTX-M-14, TEM-1 and SHV-12 by CLSI protocol based assay; type: functional
Citrobacter freundii [14] = assay: Growth inhibition of carbapenem-resistant Citrobacter freundii isolate 43 by CLSI protocol based assay; type: functional
Klebsiella oxytoca [15] = assay: Growth inhibition of carbapenem-resistant Klebsiella oxytoca isolate 16 harboring SHV-12 by CLSI protocol based assay; type: functional
Klebsiella oxytoca [16] = assay: Growth inhibition of carbapenem-resistant Klebsiella oxytoca isolate 03 harboring SHV-12 by CLSI protocol based assay; type: functional
Escherichia coli [17] = assay: Growth inhibition of carbapenem-resistant Escherichia coli isolate 45 by CLSI protocol based assay; type: functional
Escherichia coli [18] = assay: Growth inhibition of carbapenem-resistant Escherichia coli isolate 34 harboring CTX-M-15, TEM-1 and SHV-12 by CLSI protocol based assay; type: functional
Escherichia coli [19] = assay: Growth inhibition of carbapenem-resistant Escherichia coli isolate 06 harboring CTX-M-14, CTX-M-3 and SHV-12 by CLSI protocol based assay; type: functional
Klebsiella pneumoniae [20] = assay: Growth inhibition of carbapenem-resistant Klebsiella pneumoniae isolate 14 harboring CTX-M-14, KPC-2 and SHV-12 by CLSI protocol based assay; type: functional
Klebsiella pneumoniae [21] = assay: Growth inhibition of carbapenem-resistant Klebsiella pneumoniae isolate 04 harboring CTX-M-14, VIM-1, TEM-1 and SHV-12 by CLSI protocol based assay; type: functional
Morganella morganii [22] = assay: Potentiation of meropenem-induced antibacterial activity against carbapenem-resistant Morganella morganii isolate 23 assessed as meropenem MIC by CLSI protocol based assay (reference value: 64 ug/ml); type: functional
Enterobacter cloacae [23] = assay: Potentiation of meropenem-induced antibacterial activity against carbapenem-resistant Enterobacter cloacae isolate 27 harboring CTX-M-3, CTX-M-14, TEM-1 and SHV-12 assessed as meropenem MIC by CLSI protocol based assay (reference value: 32 ug/ml); type: functional
Enterobacter cloacae [24] = assay: Potentiation of meropenem-induced antibacterial activity against carbapenem-resistant Enterobacter cloacae isolate 22 harboring CTX-M-14, TEM-1 and SHV-12 assessed as meropenem MIC by CLSI protocol based assay (Rvb >= 128 ug/ml); type: functional
Enterobacter cloacae [25] = assay: Potentiation of meropenem-induced antibacterial activity against carbapenem-resistant Enterobacter cloacae isolate 10 harboring CTX-M-14, TEM-1 and SHV-12 assessed as meropenem MIC by CLSI protocol based assay (reference value: 64 ug/ml); type: functional
Citrobacter freundii [26] = assay: Potentiation of meropenem-induced antibacterial activity against carbapenem-resistant Citrobacter freundii isolate 43 assessed as meropenem MIC by CLSI protocol based assay (Rvb >= 128 ug/ml); type: functional
Citrobacter freundii [27] = assay: Potentiation of meropenem-induced antibacterial activity against carbapenem-resistant Citrobacter freundii isolate 35 harboring CTX-M-3, KPC-2 and SHV-12 assessed as meropenem MIC by CLSI protocol based assay (Rvb >= 128 ug/ml); type: functional
Citrobacter freundii [28] = assay: Potentiation of meropenem-induced antibacterial activity against carbapenem-resistant Citrobacter freundii isolate 05 harboring SHV-12 assessed as meropenem MIC by CLSI protocol based assay (Rvb >= 128 ug/ml); type: functional
Klebsiella oxytoca [29] = assay: Potentiation of meropenem-induced antibacterial activity against carbapenem-resistant Klebsiella oxytoca isolate 16 harboring SHV-12 assessed as meropenem MIC by CLSI protocol based assay (Rvb >= 128 ug/ml); type: functional
Escherichia coli [30] = assay: Potentiation of meropenem-induced antibacterial activity against carbapenem-resistant Escherichia coli isolate 06 harboring CTX-M-14, CTX-M-3 and SHV-12 assessed as meropenem MIC by CLSI protocol based assay (Rvb >= 128 ug/ml); type: functional
Escherichia coli [31] = assay: Synergistic antibacterial activity against Escherichia coli TG1 transformed with IncX3 plasmid expressing blaNDM-1 assessed as ratio of negative logarithm of fractional inhibitory concentration index to non-hydrogen atom in presence of meropenem incubated for overnight by CLSI protocol based assay; type: functional; conditions: time 12 hrs
Method in brief: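 In E. coli TG1 carrying the IncX3 blaNDM-1 plasmid, the FIC index was taken from overnight CLSI-based MICs of compound, meropenem and their 1:1 mass mixture, read by eye. Synergistic efficiency = −ln(FIC index) divided by the number of non-hydrogen atoms. At least triplicate assays.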

[32] = Growth inhibition of Escherichia coli TG1 transformed with IncX3 plasmid expressing blaNDM-1 incubated for overnight by CLSI protocol based assay; conditions: 12 h

SMILES: CC(C)(C)OC(=O)NCCn1[se]c2ccccc2c1=O
- fractional inhibitory concentration index (FICI) (Morganella morganii [1]): 0.19
- fractional inhibitory concentration index (FICI) (Enterobacter cloacae [2]): 0.63
- fractional inhibitory concentration index (FICI) (Enterobacter cloacae [3]): 0.19
- fractional inhibitory concentration index (FICI) (Enterobacter cloacae [4]): 0.13
- fractional inhibitory concentration index (FICI) (Enterobacter cloacae [5]): 0.16
- fractional inhibitory concentration index (FICI) (Enterobacter cloacae [6]): 0.19
- fractional inhibitory concentration index (FICI) (Klebsiella oxytoca [7]): 0.13
- fractional inhibitory concentration index (FICI) (Klebsiella pneumoniae [8]): 0.13
- MIC (Morganella morganii [9]): ≥ 128 µg/mL
- MIC (Morganella morganii [10]): ≥ 128 µg/mL
- MIC (Enterobacter cloacae [11]): ≥ 128 µg/mL
- MIC (Enterobacter cloacae [12]): ≥ 128 µg/mL
- MIC (Enterobacter cloacae [13]): ≥ 128 µg/mL
- MIC (Citrobacter freundii [14]): ≥ 128 µg/mL
- MIC (Klebsiella oxytoca [15]): ≥ 128 µg/mL
- MIC (Klebsiella oxytoca [16]): ≥ 128 µg/mL
- MIC (Escherichia coli [17]): ≥ 128 µg/mL
- MIC (Escherichia coli [18]): ≥ 128 µg/mL
- MIC (Escherichia coli [19]): ≥ 128 µg/mL
- MIC (Klebsiella pneumoniae [20]): ≥ 128 µg/mL
- MIC (Klebsiella pneumoniae [21]): ≥ 128 µg/mL
- MIC (Morganella morganii [22]): 8 µg/mL
- MIC (Enterobacter cloacae [23]): 4 µg/mL
- MIC (Enterobacter cloacae [24]): 16 µg/mL
- MIC (Enterobacter cloacae [25]): 8 µg/mL
- MIC (Citrobacter freundii [26]): 16 µg/mL
- MIC (Citrobacter freundii [27]): 8 µg/mL
- MIC (Citrobacter freundii [28]): 8 µg/mL
- MIC (Klebsiella oxytoca [29]): 8 µg/mL
- MIC (Escherichia coli [30]): 8 µg/mL
- Ratio (Escherichia coli [31]): 0.153
- MIC [32]: >= 128 ug ml-1

SMILES: O=c1c2ccccc2[se]n1-c1ccccc1 [EBSELEN]
- fractional inhibitory concentration index (FICI) (Morganella morganii [1]): 1.5
- fractional inhibitory concentration index (FICI) (Enterobacter cloacae [2]): 2.5
- fractional inhibitory concentration index (FICI) (Enterobacter cloacae [3]): 1.5
- fractional inhibitory concentration index (FICI) (Enterobacter cloacae [4]): 2
- fractional inhibitory concentration index (FICI) (Enterobacter cloacae [5]): 1.25
- fractional inhibitory concentration index (FICI) (Enterobacter cloacae [6]): 0.38
- fractional inhibitory concentration index (FICI) (Klebsiella oxytoca [7]): 0.5
- fractional inhibitory concentration index (FICI) (Klebsiella pneumoniae [8]): 2
- MIC (Morganella morganii [9]): ≥ 128 µg/mL
- MIC (Morganella morganii [10]): ≥ 128 µg/mL
- MIC (Enterobacter cloacae [11]): ≥ 128 µg/mL
- MIC (Enterobacter cloacae [12]): ≥ 128 µg/mL
- MIC (Enterobacter cloacae [13]): ≥ 128 µg/mL
- MIC (Citrobacter freundii [14]): ≥ 128 µg/mL
- MIC (Klebsiella oxytoca [15]): ≥ 128 µg/mL
- MIC (Klebsiella oxytoca [16]): ≥ 128 µg/mL
- MIC (Escherichia coli [17]): ≥ 128 µg/mL
- MIC (Escherichia coli [18]): ≥ 128 µg/mL
- MIC (Escherichia coli [19]): ≥ 128 µg/mL
- MIC (Klebsiella pneumoniae [20]): ≥ 128 µg/mL
- MIC (Klebsiella pneumoniae [21]): ≥ 128 µg/mL
- MIC (Morganella morganii [22]): 64 µg/mL
- MIC (Enterobacter cloacae [23]): 64 µg/mL
- MIC (Enterobacter cloacae [24]): ≥ 128 µg/mL
- MIC (Enterobacter cloacae [25]): 64 µg/mL
- MIC (Citrobacter freundii [26]): 32 µg/mL
- MIC (Citrobacter freundii [27]): 32 µg/mL
- MIC (Citrobacter freundii [28]): 16 µg/mL
- MIC (Klebsiella oxytoca [29]): 32 µg/mL
- MIC (Escherichia coli [30]): 64 µg/mL
- Ratio (Escherichia coli [31]): 0.043
- MIC [32]: 64 µg/mL (≈ 233 µM)
